Screens (PubChem BioAssay)
SR-BI HDL uptake: blocks mouse SR-BI lipid uptake from DiI-HDL. Q61009. ldlA[mSR-BI] CHO cells, DiI-HDL uptake fluorescence, 3 h. inhibition, % at 12.5 µM. 320,000 compounds, 0.96% hits. AID 488896;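 active = mean replicate inhibition of at least 70% and a set share of replicates each scoring 70 or more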;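 also: 0% = median of neutral control wells and 100% = median of positive control wells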
Target sequence (Q61009 whole entry, looked up): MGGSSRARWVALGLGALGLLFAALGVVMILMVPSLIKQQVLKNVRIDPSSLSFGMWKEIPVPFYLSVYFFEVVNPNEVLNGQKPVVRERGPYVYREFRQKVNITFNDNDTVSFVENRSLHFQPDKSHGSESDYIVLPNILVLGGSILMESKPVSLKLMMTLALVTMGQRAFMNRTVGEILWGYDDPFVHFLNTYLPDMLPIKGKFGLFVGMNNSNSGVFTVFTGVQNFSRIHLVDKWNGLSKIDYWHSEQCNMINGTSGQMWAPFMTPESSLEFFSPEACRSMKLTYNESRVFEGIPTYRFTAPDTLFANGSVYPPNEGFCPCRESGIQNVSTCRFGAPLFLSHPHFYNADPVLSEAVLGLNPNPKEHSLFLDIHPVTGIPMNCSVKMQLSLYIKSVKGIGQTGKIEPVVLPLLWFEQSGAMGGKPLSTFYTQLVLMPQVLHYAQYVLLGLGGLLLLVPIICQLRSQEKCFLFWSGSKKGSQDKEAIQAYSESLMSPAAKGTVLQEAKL
SR-BI DiI-HDL act: activators of SR-BI mediated HDL lipid uptake; CHO ldlA[mSR-BI] cells, DiI-HDL uptake fluorescence, 3 h; 100 = double the neutral-control signal; activation, % at 12.5 µM; 320,000 compounds, 0.096% hits; AID 504775;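 active = mean replicate activation of at least 60% and every replicate at or above 60%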;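 also: 0% = median plate neutral-control signal and 100% = twice that signal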
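System: LDL receptor-deficient CHO ldlA cells overexpressing murine SR-BI | Timing: 3 h uptake period with compound, 37 °C | Medium: HEPES-buffered (25 mM, pH 7.4) F12 plus 0.5% BSA | Dosing: Single-point compound dose | Signal: Bottom-read fluorescence, 550/595 nm | Read-out: Retained DiI signal reflecting DiI-HDL uptake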
ARNT TACC3 PPI: disruptors of human ARNT/TACC3 interaction; AlphaScreen His-ARNT PAS-B/GST-TACC3 binding, luminescence; TACC3 fragment carries E629A point mutation; inhibition, % at 9.99 µM; 390,000 compounds, 0.66% hits;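 active = mean inhibition of replicates at least 50% and at least half of replicates each reaching 50%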;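 also: 0% = complete ARNT plus TACC3 wells and 100% = ARNT alone without TACC3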
NSD2 inh: NSD2 (human) methyltransferase inhibition | 310,000 compounds, 0.54% hits | inhibition, % at 12.5 µM | NSD2 peptide methylation, AlphaScreen, 120 min; in the data active = inhibition above about 50%
XiGFP reactiv: reactivates the inactive X chromosome in mouse fibroblasts; XiGFP mouse fibroblasts, % GFP-positive cells imaging, 3 d; cells co-treated with 5-aza-dC sensitizer; scaled so ellipticine positive control = 100%; activation, % at 7.58 µM; 360,000 compounds, 0.055% hits; AID 743238;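 active = mean normalized replicate activation at least 10% and every replicate at or above 10%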;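 also: 0% = median of on-plate neutral control wells and 100% = ellipticine 6 µM median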
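System: 68-5-11 XiGFP fibroblast line | Buffer or medium: DMEM containing 5-aza-dC | Compound: Single point | Times: Compounds 3 days, fix/stain 15 min at room temperature | Benchmarks: Positive control ellipticine, 6 µM final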
sPLA2-III inh: Inhibits HGIII-sPLA2 liposome hydrolysis, primary screen | QFRET BODIPY PC-A2 liposome hydrolysis, fluorescence | inhibition, % at 12.2 µM | 370,000 compounds, 0.56% hits | Q9NZ20 | AID 743126;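 active = inhibition above mean plus 3 SD of compounds lying within the high and low control bounds, cut at about 19% in these data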;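 also: 0% = median of test compound wells and 100% = no enzyme DMSO wells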
* hit, by the source's call; i = inactive; nt = no result given; + = active, no number. Most compounds without a hit are left out; they make up all but 2% or so of the library.

SMILES	SR-BI HDL uptake	SR-BI DiI-HDL act	ARNT TACC3 PPI	NSD2 inh	XiGFP reactiv	sPLA2-III inh
O=C(Nc1ccc(N2CCCC2)cc1)c1ccc2ccccc2c1	88*	-88	-1	-1	0	14
CN(C)c1ccc(C=Cc2ccnc3c(O)cccc23)cc1	nt	nt	nt	2	2	15
Cc1ccc(C(=O)N/N=C/c2ccc([N+](=O)[O-])s2)cc1	64	-64	24	nt	nt	-3
CCOC(=O)c1[nH]c2c(c1C)C(=O)CC(c1ccco1)C2 (centres undefined)	57	-57	-3	nt	1	-4
COc1ccc(/C(C)=N\Nc2nc(-c3ccccc3)cc(=O)[nH]2)cc1	73*	-73	10	-2	0	13
Cn1c(C(=O)N2CCCC(C(=O)NCc3cccs3)C2)cc2sccc21 (centres undefined)	41	-41	-4	nt	nt	-13
O=C(c1cccc(F)c1)N1C[C@@H]2[C@H](c3ccccc31)[C@H](CO)N2C(=O)c1cccc(F)c1	nt	nt	nt	nt	0	nt
CNC(=S)NNC(=O)c1ccccc1Cl	nt	nt	nt	-1	0	3
CCCCCCNC(=O)c1c(N)[nH]c(C(=O)c2ccccc2)c1-c1ccc(O)cc1	nt	nt	nt	nt	nt	3
Cc1ccc(-c2cc(C(=O)NCCc3ccc(S(N)(=O)=O)cc3)c3ccccc3n2)cc1	86*	-86	-1	nt	1	-13
O=C(NNC(=O)c1cc(-c2ccncc2)nc2ccccc12)c1ccccc1O	94*	-94	2	-1	2	7
COc1ccc2c3c(n(C)c2c1)[C@H](CO)N(Cc1nccs1)CC31CCN(C(=O)CC2CC2)CC1	nt	nt	nt	nt	0	nt
Cn1nc(C(=O)Nc2cccnc2)c2ccccc2c1=O	-6	6	46*	3	nt	7
Fc1ccc(Nc2nc(-c3ccncc3)nc3ccccc23)cc1	78*	-78	-12	0	0	10
COc1ccc(NC(=O)CSc2c(C)nn(-c3nnc(C)c(=O)[nH]3)c2C)cc1	-19	19	60*	nt	nt	-3
Cc1ccc(Nc2cc(C)nn2-c2nc(C)cc(=O)[nH]2)cc1	-32	32	63*	nt	nt	nt
O=C(O)c1ncn(Cc2ccc(Br)cc2)c1C(=O)O	-11	11	46*	2	0	-2
O=C(CSC1CCc2ccccc21)NN=Cc1ccco1 (centres undefined)	nt	nt	nt	-1	0	-8
O=C1NC(=Nc2ccccc2Cl)S/C1=C\c1cccc([N+](=O)[O-])c1O	-13	13	10	60*	0	-38
Cc1ccc(NC(=O)Cc2sc(C)nc2-c2ccc(C)cc2)cc1	-35	35	-2	5	0	16
O=C(O)C(Cc1ccccc1)N1C(=O)/C(=C/c2cccs2)SC1=S (centres undefined)	-10	10	38	20	0	-28
CNc1nc(N/N=C/c2cc([N+](=O)[O-])ccc2F)nc(Nc2ccccc2)n1	75*	-75	-2	nt	1	-2
COc1cc(C(=O)N2CCN(CC(O)COc3ccccc3)CC2)cc(OC)c1OC (centres undefined)	7	-7	-5	-3	0	3
C[C@H]1CN([C@@H](C)CO)C(=O)c2cccc(NS(C)(=O)=O)c2O[C@H]1CN(C)S(C)(=O)=O	nt	nt	-2	nt	0	nt
COc1ccc(-c2cc(C(=O)Nc3c(C)n(C)n(-c4ccccc4)c3=O)c3ccccc3n2)c(OC)c1	69	-69	-11	-2	0	1
SMILES	SR-BI HDL uptake	SR-BI DiI-HDL act	ARNT TACC3 PPI	NSD2 inh	XiGFP reactiv	sPLA2-III inh
CCOc1cc(C(=O)NCC(C)(C)CNC(=O)c2cc(OCC)c(OCC)c(OCC)c2)cc(OCC)c1OCC	nt	nt	nt	-2	0	-12
O=C1Nc2ccc(Br)cc2C1(O)c1ccccc1 (centres undefined)	-19	19	-16	9	0	-7
COc1cccc(CNC(=O)C[C@@H]2CC[C@H](NC(=O)C3CCOCC3)[C@@H](CO)O2)c1	nt	nt	-6	nt	0	nt
Cc1ccc(-c2ccc3c(c2)O[C@@H](CN(C)C(=O)C2CC2)[C@@H](C)CN([C@H](C)CO)S3(=O)=O)cc1	nt	nt	2	nt	0	nt
CCn1c(-c2ccc(Cl)cc2)n[nH]c1=S	-5	5	-7	1	nt	12
N#Cc1c(=O)c2nc(NCc3ccccc3)ncc2n2ccccc12	-9	9	53*	5	nt	1
COc1ccccc1C(=O)NNC(=S)Nc1ccccc1	1	-1	13	-10	0	8
O=C(COc1ccc(Cl)cc1)NCCCn1ccnc1	-18	18	47*	50	nt	4
COc1ccccc1-c1ccc(C2[C@H]3CNC[C@@H]2N3Cc2ccc(F)cc2)cc1 (some centres undefined)	nt	nt	nt	nt	0	nt
O=C(CSc1nnc(CNC(=O)c2ccccc2)o1)c1ccccc1	-8	8	-11	-1	0	-20
CC(C)c1ccc(O)c(NC(=O)c2cncc(Br)c2)c1	5	-5	-2	-1	nt	-12
C/C(=N\NC(=O)c1c(Cl)cnn1C)c1cccc(NC(=O)c2ccc(C)cc2)c1	85*	-85	-1	-1	0	2
Cc1cc(/C=C2/SC(=S)N(c3cccc(C(F)(F)F)c3)C2=O)c(C)n1-c1cccnc1	76*	-76	nt	nt	nt	nt
COc1ccc(CC(=O)N2CCc3ccccc3C2)cc1	1	-1	3	-4	0	2
NC(=S)N/N=C\c1ccc(-c2cccc(Cl)c2Cl)o1	79*	-79	0	-2	nt	4
COc1ccc(CSc2nncn2N)cc1Br	-28	28	+	-2	nt	3
CCCN1C(=O)/C(=C/c2ccc(N3CCCC3)c(C)c2)NC1=S	87*	-87	1	0	nt	-18
CC(=O)N1CCN(C(=O)CSc2cc(C)c(Br)cc2C)CC1	-3	3	nt	nt	0	7
O=C(N/N=C/c1cn(-c2ccccc2)nc1-c1ccc(F)cc1)c1ccc2c(c1)OCO2	74*	-74	-15	-1	nt	-3
COc1ccc(CNC(=O)c2cc(-c3ccncc3)nc3c(C)cc(C)cc23)cc1OC	72*	-72	5	-2	0	-19
COc1cc(NS(=O)(=O)c2ccc(Nc3nc(-c4ccccn4)cs3)cc2)nc(OC)n1	-9	9	56*	0	0	-41
